We go through 16 compounds from ChEMBL document CHEMBL3580657, “Design and Evaluation of 3-(Benzylthio)benzamide Derivatives as Potent and Selective SIRT2 Inhibitors” (ACS Med Chem Lett, 2015).

Each structure is given as a SMILES string. Calls of active or inactive are those of the source. The rule behind the calls is not given here.

The target in series [1] is T1, NAD-dependent protein deacetylase sirtuin-2 (Homo sapiens) (UniProt Q8IXJ6).
T1 sequence (whole entry): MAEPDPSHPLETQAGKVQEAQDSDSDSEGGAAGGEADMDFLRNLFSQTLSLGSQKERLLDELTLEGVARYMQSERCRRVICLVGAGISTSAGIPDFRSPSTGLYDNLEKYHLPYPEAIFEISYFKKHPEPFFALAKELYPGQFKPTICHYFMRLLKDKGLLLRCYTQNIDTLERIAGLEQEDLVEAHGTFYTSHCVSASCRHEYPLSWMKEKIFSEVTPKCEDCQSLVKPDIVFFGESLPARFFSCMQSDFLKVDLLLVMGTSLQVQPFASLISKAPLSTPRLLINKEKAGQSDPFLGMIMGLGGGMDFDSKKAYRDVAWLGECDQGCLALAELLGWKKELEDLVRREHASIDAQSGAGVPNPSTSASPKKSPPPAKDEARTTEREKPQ
Put plainly: Inhibition of SIRT2 (unknown origin) at 10 uM by Flour-de-Lys fluorescent biochemical assay. In outline:
(§1)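 Biochemical sirtuin deacetylation assays (SIRT1, SIRT2, SIRT3) run as in earlier work. Single 10 μM dose in triplicate. Primary screen was SIRT2, with SIRT1 and SIRT3 as counter-screens. A reference compound was included with each assay.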

The target in series [2] is T2, NAD-dependent protein deacetylase sirtuin-1 (Homo sapiens) (UniProt Q96EB6).
T2 sequence (whole entry): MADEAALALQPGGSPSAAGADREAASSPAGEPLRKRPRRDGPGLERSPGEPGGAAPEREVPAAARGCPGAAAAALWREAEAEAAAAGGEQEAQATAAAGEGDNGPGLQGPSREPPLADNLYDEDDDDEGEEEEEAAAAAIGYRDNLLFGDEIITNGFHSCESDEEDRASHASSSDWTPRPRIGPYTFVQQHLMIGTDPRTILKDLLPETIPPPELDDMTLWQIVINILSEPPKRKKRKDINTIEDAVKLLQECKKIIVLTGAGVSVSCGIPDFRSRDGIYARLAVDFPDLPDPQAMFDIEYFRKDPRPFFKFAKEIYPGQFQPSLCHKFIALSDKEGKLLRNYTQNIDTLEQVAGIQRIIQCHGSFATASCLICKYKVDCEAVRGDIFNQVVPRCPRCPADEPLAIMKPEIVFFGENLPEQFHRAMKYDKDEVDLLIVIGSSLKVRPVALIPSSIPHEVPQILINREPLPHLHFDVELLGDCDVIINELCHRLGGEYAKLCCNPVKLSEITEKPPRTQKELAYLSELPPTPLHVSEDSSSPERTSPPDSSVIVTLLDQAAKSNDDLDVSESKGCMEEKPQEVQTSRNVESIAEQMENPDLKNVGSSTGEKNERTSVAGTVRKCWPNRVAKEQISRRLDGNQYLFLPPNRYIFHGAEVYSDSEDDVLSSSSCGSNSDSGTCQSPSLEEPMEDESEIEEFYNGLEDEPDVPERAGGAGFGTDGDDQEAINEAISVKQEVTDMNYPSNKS
Put plainly: Inhibition of SIRT1 (unknown origin) at 10 uM by Flour-de-Lys fluorescent biochemical assay. The essentials: as §1

For series [3], the target named is T3, NAD-dependent protein deacetylase sirtuin-3, mitochondrial (Homo sapiens) (UniProt Q9NTG7).
T3 sequence (whole entry): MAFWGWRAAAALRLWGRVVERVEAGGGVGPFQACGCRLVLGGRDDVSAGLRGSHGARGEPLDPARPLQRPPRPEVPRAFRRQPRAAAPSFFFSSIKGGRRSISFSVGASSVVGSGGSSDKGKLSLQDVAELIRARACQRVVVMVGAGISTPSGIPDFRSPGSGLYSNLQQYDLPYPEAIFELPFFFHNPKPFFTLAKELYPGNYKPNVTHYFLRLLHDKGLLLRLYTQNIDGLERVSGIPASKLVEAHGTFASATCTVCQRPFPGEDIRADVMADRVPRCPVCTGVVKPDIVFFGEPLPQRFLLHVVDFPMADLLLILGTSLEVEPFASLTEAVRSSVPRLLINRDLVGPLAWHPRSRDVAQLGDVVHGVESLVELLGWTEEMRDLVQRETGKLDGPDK
Put plainly: Inhibition of SIRT3 (unknown origin) at 10 uM by Flour-de-Lys fluorescent biochemical assay. The essentials: as §1

Series [4] addresses T4, NAD-dependent protein deacetylase sirtuin-2 (Homo sapiens, UniProt Q8IXJ6).
T4 sequence (Q8IXJ6 whole entry): T1 sequence (whole entry)
The experiment in a line: Inhibition of SIRT2 (unknown origin) by Flour-de-Lys fluorescent biochemical assay.

Series [5] has as its target T5, NAD-dependent protein deacetylase sirtuin-2 (Rattus norvegicus) (UniProt Q5RJQ4).
T5 sequence (whole entry): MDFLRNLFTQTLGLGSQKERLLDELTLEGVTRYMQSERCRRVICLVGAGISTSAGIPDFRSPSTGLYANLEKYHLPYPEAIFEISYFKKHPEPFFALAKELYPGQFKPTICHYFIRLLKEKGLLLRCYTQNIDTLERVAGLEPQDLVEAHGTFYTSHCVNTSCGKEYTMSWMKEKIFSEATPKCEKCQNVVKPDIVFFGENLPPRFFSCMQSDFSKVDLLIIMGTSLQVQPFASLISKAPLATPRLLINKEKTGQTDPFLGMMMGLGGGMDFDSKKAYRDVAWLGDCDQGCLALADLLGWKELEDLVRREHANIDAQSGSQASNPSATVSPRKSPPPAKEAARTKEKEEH
Put plainly: Inhibition of SIRT2 in rat ST14A cells assessed as increase in alpha-tubulin K40 acetylation at 0.5 to 50 uM incubated for 6 hrs by SDS-PAGE and Western blotting method. Format: cell-based. In outline:
(§2)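 Cells were treated with compound for 6 h across 0.5–50 μM. Extracts were resolved by SDS-PAGE and immunoblotted with an antibody to acetyl-K40 α-tubulin, with GAPDH as loading control. In ST14A, signal was normalized to GAPDH and quantified from blots.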
(In general: In western blotting, separated proteins are transferred to a membrane and probed.)

Series [6] concerns the target T5, NAD-dependent protein deacetylase sirtuin-2 (Rattus norvegicus). The experiment in a line: Inhibition of SIRT2 in rat ST14A cells assessed as increase in alpha-tubulin K40 acetylation at 25 uM incubated for 6 hrs by SDS-PAGE and Western blotting method. Format: cell-based. In outline:
as §2

Series [7] has the same target. The experiment in a line: Inhibition of SIRT2 in rat PC12 cells expressing inducible HD103Q-EGFP fusion fragment of huntingtin mutant assessed as reduction in number and size of fluorescent polyQ inclusions at 5 uM treated simultaneously with 2.5 uM ecdysone-inducible gene inducer muristerone A for 24 hrs by fluorescence microscopy. Format: cell-based. Conditions: PC-12. The essentials: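 PC12 cells carrying inducible HD103Q-EGFP huntingtin fragment were induced with 2.5 μM muristerone A for 24 h, simultaneous with compound at 25, 10 or 5 μM. PolyQ aggregation was scored by epifluorescence microscopy as number and size of fluorescent inclusions.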

Series [8] is described as follows: Toxicity in rat PC12 cells expressing inducible HD103Q-EGFP fusion fragment of huntingtin mutant assessed as effect on cell density at 5 uM by phase contrast microscopy. In kind it is cell-based. Conditions: pc-12, 5 µM.

For `O=C(Nc1ccc(Cl)cn1)c1cccc(S(=O)(=O)Cc2ccc(Cl)cc2)c1`, the inhibition – broadly, the relative decrease from the control value, in per cent – in series [1] came out at 2%.

`CS(=O)(=O)c1ccc(NC(=O)c2cccc([S+]([O-])Cc3ccc(Cl)cc3)c2)cc1` (stereo not drawn) showed an inhibition in series [1] of 18%.

Take `COc1ccc(C[S+]([O-])c2cccc(C(=O)Nc3ccc(C#N)cc3)c2)cc1` (stereo not drawn): the inhibition in series [1] was 21%.

Regarding `COc1ccc(CS(=O)(=O)c2cccc(C(=O)Nc3ccc(C#N)cc3)c2)cc1`, the inhibition in series [1] came out at 50%; in series [2], 3%; in series [3] it was 0%. Besides, in series [4] (read-out: IC50), the IC50 – broadly, the concentration that gives 50% inhibition – was found to be 6.7 µM.

Compound `C[S+]([O-])c1ccc(NC(=O)c2cccc([S+]([O-])Cc3ccc(Cl)cc3)c2)cc1` (stereo not drawn) registered an inhibition in series [1] of 24%.

`CC(=O)c1ccc(NC(=O)c2cccc(S(=O)(=O)Cc3ccc(Cl)cc3)c2)cc1`: the inhibition in series [1] was determined as 23%.

Turning to `C[S+]([O-])c1ccc(NC(=O)c2cccc(SCc3ccc(Cl)cc3)c2)cc1` (stereo not drawn), the inhibition in series [1] is 60%; in series [5], “Dose-dependent effect”; in series [2] it was 10%; in series [3], 8%. The IC50 in series [4] (read-out: IC50) is 8.4 µM.

For `N#Cc1ccc(NC(=O)c2cccc([S+]([O-])Cc3ccc(Cl)cc3)c2)cc1` (stereo not drawn), the inhibition in series [1] is 47%; in series [2], 12%; in series [3], 11%. In addition, in series [4] (read-out: IC50), the IC50 was found to be 7.1 µM.

Turning to `CSc1ccc(CSc2cccc(C(=O)Nc3ccc(C#N)cc3)c2)cc1`, the inhibition result in series [6] and in series [7] was “Active” each time. The inhibition in series [1] amounted to 83%; in series [2], 3%; in series [3], 0%. Also, in series [8], the Activity result is recorded as “Non-toxic”. The 50% inhibitory concentration (IC50) in series [4] (read-out: IC50) is 2.4 µM.

On to `O=C(Nc1ccc(Cl)cc1)c1cccc(S(=O)(=O)Cc2ccc(Cl)cc2)c1`, for which the inhibition in series [1] turned out to be 0%.

On to `N#Cc1ccc(NC(=O)c2cccc(S(=O)(=O)Cc3ccc(Cl)cc3)c2)cc1`, for which the inhibition in series [1] turned out to be 40%; in series [2], 0%; in series [3], 0%. Also, in series [4] (read-out: IC50), the IC50 worked out at 4.7 µM.

As to `N#Cc1ccc(NC(=O)c2cccc(SCc3ccc(Cl)cc3)c2)cc1`, the inhibition is 81% in series [1], 8% in series [2] and 0% in series [3]. Further, in series [4] (read-out: IC50), the half-inhibitory concentration (IC50) is 2.9 µM.

For `O=C(Nc1ccc(Br)cc1)c1cccc(S(=O)(=O)Cc2ccc(Cl)cc2)c1`, the inhibition in series [1] came to 0%.

Turning to `O=C(Nc1ccc(Cl)nn1)c1cccc(S(=O)(=O)Cc2ccc(Cl)cc2)c1`, the inhibition in series [1] was 0%.

In series [1], `CS(=O)(=O)c1ccc(NC(=O)c2cccc(S(=O)(=O)Cc3ccc(Cl)cc3)c2)cc1` showed an inhibition of 17%.

For `N#Cc1ccc(NC(=O)c2cccc(S(=O)(=O)Nc3ccc(Cl)cn3)c2)cc1`, the concentration for half-maximal inhibition (IC50) result in series [4] is listed as “Not Active”.
